# Reference: ChEMBL document CHEMBL1155804, “Brominated diterpenes with antibacterial activity from the red alga Sphaerococcus coronopifolius” (2008)
# Columns and labels:
# Type in all cases: functional
# Staphylococcus aureus [1] = assay: Antibacterial activity against epidemic methicillin-resistant Staphylococcus aureus 15 after 18 hrs by MTT assay
# Summary of the method: (§1)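 Broth microdilution MIC in Mueller-Hinton broth supplemented to 20 mg/L Ca2+ and 10 mg/L Mg2+. Overnight cultures were adjusted in 0.9% saline to 5 × 10^5 cfu against a McFarland standard, and the sample was serially diluted in broth. Plates included growth, sterile and 3.125% DMSO controls and were incubated 18 h at 37 °C. MICs were determined in duplicate.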
# Staphylococcus aureus [2] = assay: Antibacterial activity against methicillin-resistant Staphylococcus aureus XU212 expressing TetK efflux pump after 18 hrs by MTT assay; details: XU212, 18 h; summary of the method: as §1
# Staphylococcus aureus [3] = assay: Antibacterial activity against epidemic methicillin-resistant Staphylococcus aureus 16 expressing mecA after 18 hrs by MTT assay; summary of the method: as §1
# Staphylococcus aureus [4] = assay: Antibacterial activity against Staphylococcus aureus ATCC 25923 after 18 hrs by MTT assay; details: ATCC 25923, 18 h; summary of the method: as §1
# Staphylococcus aureus [5] = assay: Antibacterial activity against Staphylococcus aureus […] expressing MsrA macrolide efflux pump after 18 hrs by MTT assay; summary of the method: as §1
# Staphylococcus aureus [6] = assay: Antibacterial activity against Staphylococcus aureus 1199B overexpressing NorA efflux pump after 18 hrs by MTT assay; summary of the method: as §1
SMILES,MIC (Staphylococcus aureus [1]) [µg/mL],MIC (Staphylococcus aureus [2]) [µg/mL],MIC (Staphylococcus aureus [3]) [µg/mL],MIC (Staphylococcus aureus [4]) [µg/mL],MIC (Staphylococcus aureus [5]) [µg/mL],MIC (Staphylococcus aureus [6]) [µg/mL]
CC(C)[C@@H]1C[C@H](OO)C=C2[C@@H]3[C@](C)(O)[C@H](O)C[C@H](Br)[C@@]3(C)CC[C@@]21CBr,16,16,16,32,16,16
CC(C)[C@@H]1CC[C@H](O)[C@H]2[C@H]3[C@](C)(CC[C@@]21CBr)[C@@H](Br)CC[C@]3(C)O,2,2,1,2,2,1
CC(C)[C@@H]1C[C@H](O)C=C2[C@H]3[C@](C)(CC[C@@]21CBr)[C@@H](Br)CC[C@@]3(C)O,16,16,16,16,16,16
CCn1cc(C(=O)O)c(=O)c2cc(F)c(N3CCNCC3)cc21 [NORFLOXACIN],0.5,8,128,0.5,1,32
CC(C)[C@@H]1CC[C@H](O)[C@H]2[C@H]3[C@@](C)(C=CC(=O)[C@]3(C)O)CC[C@@]21CBr,0.5,1,0.25,0.5,1,0.5
CC(C)[C@@H]1C[C@H](OO)C=C2[C@@H]3[C@](C)(O)[C@@H](O)C[C@H](Br)[C@@]3(C)CC[C@@]21CBr,16,16,16,32,16,16
CC(C)[C@@H]1CC[C@H](O)[C@H]2[C@H]3[C@](C)(CC[C@@]21CBr)[C@@H](Br)CC(=O)[C@]3(C)O,128,32,64,32,32,32
